Results collected from several papers.
Lines come from different studies, so protocols differ.
Target: RAF proto-oncogene serine/threonine-protein kinase (RAF1, Homo sapiens, UniProt P04049)

CC1CCCN1c1nccc(-c2cnn3ncccc23)n1 (stereo not drawn)
remaining binding (binding; 1 µM): 100%

O=C(NCC1CCOCC1)c1n[nH]cc1NC(=O)c1c(F)cccc1F
remaining binding (binding; competition with immobilised ligand; 1 µM): 58%

CCC(=O)N[C@@H]1CC[C@H](C(=O)N(C)c2ccc(-c3nc4ccccc4o3)cc2)C1
remaining binding (cell-free assay; competition with immobilised ligand; 1 µM): 94%

COc1cnc(Nc2cccc(S(N)(=O)=O)c2)nc1N1CCN(c2ccccc2)CC1
remaining binding (binding; competition with immobilised ligand; 1 µM): 100%

Cc1c(C(=O)O)cc(-c2ccc(C3CCNCC3)cc2)c2ccc(-c3ccc(C(F)(F)F)cc3)cc12
remaining binding (binding; competition with immobilised ligand; 1 µM): 80%

C=CC(=O)N1CCC(C(=O)NCC(=O)N2CCN(c3nc(-c4cnc(N)nc4C(F)F)nc(N4CCOCC4)n3)CC2)CC1
remaining binding (binding; competition with immobilised ligand; 1 µM): 93%

CC(C)(C)c1ccc(-c2nc(CBr)nn2-c2cccc(O)c2)cc1
remaining binding (cell-free assay; competition with immobilised ligand; 10 µM): 87%

O=C(c1ccc(Nc2nccc(-c3cc4ccccc4s3)n2)cc1)N1CCC(N2CCCC2)CC1
remaining binding (binding; competition with immobilised ligand; 1 µM): 84%

CCN1CCN(Cc2ccc(C(=O)Nc3ccc(C)c(Oc4ccc5c(c4)CC(=O)N5)c3)cc2C(F)(F)F)CC1
remaining binding (binding; competition with immobilised ligand; 1 µM): 95%

Nc1ncc2c(n1)-c1c([nH]c3ccc(C#CC4CC4)cc13)CCCC2
remaining binding (binding; competition with immobilised ligand; 1 µM): 79%

C[C@@H]1CCN(c2nccc(-c3cnn4ncccc34)n2)C1
remaining binding (binding; 1 µM): 100%

O=C(Nc1cccnn1)N1CC(C/C=C/c2cncc(Oc3ccc(C(F)(F)F)cn3)n2)C1
remaining binding (cell-free assay; competition with immobilised ligand; 1 µM): 100%

N[C@H]1CCN(c2nccc(-c3cnn4ncccc34)n2)C1
remaining binding (binding; 1 µM): 100%

O=C(NCCCN1CCOCC1)c1ccc(Nc2ncc(Cl)c(-c3ccc(Cl)s3)n2)cc1
remaining binding (binding; competition with immobilised ligand; 1 µM): 89%

CN(C)c1nccc(-c2cnc3ncccn23)n1
remaining binding (binding; 1 µM): 67%

O=C(NC[C@@H]1[C@H]2CN(C(=O)OCc3cc(C(F)(F)F)cc(C(F)(F)F)c3)C[C@@H]12)c1ccc2[nH]nnc2c1
remaining binding (cell-free assay; competition with immobilised ligand; 1 µM): 100%

Cc1cnc(Nc2ccc(C(=O)N3CCC(N4CCCC4)CC3)cc2)nc1-c1cc2ccccc2s1
remaining binding (binding; competition with immobilised ligand; 1 µM): 60%

CNC(=O)Nc1ccc2c(c1)[C@@]1(CC2)OC(=O)N(CC(=O)N(Cc2ccc(F)cc2)[C@@H](C)C(F)(F)F)C1=O
remaining binding (cell-free assay; competition with immobilised ligand; 1 µM): 100%

C[C@@H]1CN(c2ccc3ncc(-c4ccc5[nH]nc(C6CC6)c5c4)n3n2)C[C@H](C)O1
remaining binding (binding; competition with immobilised ligand; 50 nM): 100%

COc1ncc2cc3ccccc3nc2c1C#N
remaining binding (cell-free assay; competition with immobilised ligand; 5 µM): 93%

COc1ccc2c(O[C@@H]3C[C@H]4C(=O)N[C@]5(C(=O)O)CC5/C=C\CCCCC[C@H](NC(=O)OC5CCCC5)C(=O)N4C3)cc(-c3csc(NC(=O)C(C)C)n3)nc2c1C (stereo partly drawn)
remaining binding (cell-free assay; competition with immobilised ligand; 1 µM): 95%

F[C@@H]1CCN(c2nccc(-c3cnn4ncccc34)n2)C1
remaining binding (binding; 1 µM): 100%

CC(C)(O)c1cncc(-c2nc3ccc(F)cc3n2C2CC2)c1
remaining binding (cell-free assay; competition with immobilised ligand; 1 µM): 83%

c1cnn2ncc(-c3ccnc(N4CCC45COC5)n3)c2c1
remaining binding (binding; 1 µM): 73%
